Most compounds without a hit are left out; they make up all but 3.7% or so of the library.
MC4R antag cAMP = MC4R antagonists of cAMP signaling, primary screen, cell-based, TR-FRET, antagonist arm of biased-ligand search; Melanocortin receptor 4 (Homo sapiens), P32245; MC4R-expressing cells, MTII-stimulated cAMP, LANCE TR-FRET; inhibition, % at 6.5 µM; actives 0.48% (n = 360,000); AID 540295, 2011;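 active = inhibition above its plate's cutoff, the mean of tested wells on that plate plus 3 SD, cut at about 29% in these data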;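 also: 0% = Melanotan II alone and 100% = Melanotan II plus saturating MCL0020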
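Assay system: U2OS-MC4R stable cell line; Also added: Melanotan II; Technique: Eu-cAMP/anti-cAMP TR-FRET, emission 671 nm; Times: 30-min compound, 1-h challenge, 1-h detection, room temperature.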
Myeloid diff MLP = induction of myeloid progenitor differentiation, primary screen, cell-based, flow cytometry, MLPCN library | ER-HoxA9 myeloid progenitors, lysozyme-GFP differentiation | calls only at 10 µM | actives 1% (n = 360,000) | AID 624256, 2012;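 active = normalized GFP-positive differentiation at or above the plate's own cutoff, the solvent-only control mean plus 3 SD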;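 also: cells exposed to compound for four days before flow analysis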
EBI2 antag = EBI2 receptor antagonists, beta-arrestin recruitment, primary screen, cell-based, luminescence, 7a,25-OHC stimulation, uHTS; AID 651636, 2012; 7a,25-OHC stimulated; inhibition, % at 5 µM; G-protein coupled receptor 183 (Homo sapiens), P32249; actives 0.81% (n = 360,000); in the data active = inhibition above about 38%;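 also: enzyme fragment complementation signal reports receptor beta-arrestin coupling in cells; 0% = agonist plus DMSO wells and 100% = wells without agonist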
Target sequence (P32249 whole entry, looked up, the tested form may be a part): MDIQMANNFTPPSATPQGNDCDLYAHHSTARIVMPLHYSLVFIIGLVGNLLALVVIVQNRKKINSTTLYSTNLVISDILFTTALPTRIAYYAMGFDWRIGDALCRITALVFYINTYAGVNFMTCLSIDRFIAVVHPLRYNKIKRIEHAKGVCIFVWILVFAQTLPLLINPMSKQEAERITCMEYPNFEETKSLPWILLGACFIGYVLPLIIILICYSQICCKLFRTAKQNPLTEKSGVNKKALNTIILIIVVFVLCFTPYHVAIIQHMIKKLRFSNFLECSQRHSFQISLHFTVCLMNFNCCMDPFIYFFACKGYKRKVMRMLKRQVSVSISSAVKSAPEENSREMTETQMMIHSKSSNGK
Exocytosis inh = LAMP-1 surface exposure blockers, TALL-104 cells – cell-based, flow cytometry, MLPCN library, primary screen. actives 0.66% (n = 360,000). inhibition, % at 10 µM. TALL-104 LAMP-1 surface exposure; cells stimulated with thapsigargin and PMA. AID 651702, 2012;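 active = inhibition above about 55%, limit read from the data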
MC4R barr agon = MC4R agonists recruiting beta-arrestin, primary screen, cell-based, luminescence, agonist arm of biased-ligand search | Melanocortin receptor 4 (Homo sapiens), P32245 | U2OS MC4R beta-arrestin complementation; percent of melanotan II response, DMSO zero | actives 0.98% (n = 360,000) | activation, % at 8.9 µM;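 active = activation above a per-plate cutoff, the mean activation of sample wells on that plate plus 3 SD, cut at about 8% in these data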
Granule exo CP1 = inhibitors of lytic granule exocytosis, confirmation, TALL-104 cells, flow cytometry, Cherry Pick01 | shares compounds with Exocytosis inh | LAMP-1 externalization; stimulated with PMA plus thapsigargin | inhibition, % at 10 µM | actives 11% (n = 1,500) | AID 651954, 2012; in the data active = inhibition above about 60%;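 also: 0% = stimulated vehicle wells and 100% = unstimulated wells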
* marks the source's active call; other numbers are inactive results; i = inactive; ? = inconclusive; · = not tested or not shown; + = active, no number.

SMILES	MC4R antag cAMP	Myeloid diff MLP	EBI2 antag	Exocytosis inh	MC4R barr agon	Granule exo CP1
COc1cc(NC(=O)c2c(-c3ccccc3Cl)noc2C)c2ncccc2c1	-4	i	16	82*	-3	-7
O=C(CSc1nc(C2CC2)nc2ccccc12)Nc1ccccc1	2	·	-7	78*	5	-4
COc1ccc2nc(SCC(=O)Nc3cc(C)on3)c(C#N)cc2c1	13	·	1	-7	-1	·
CC(CNC(=O)CCS(=O)(=O)c1cc2c(cc1Cl)NC(=O)CO2)c1ccccc1 (stereo not given)	9	i	0	1	-3	·
OCC[C@@H]1C[C@H](O)[C@@H](O)[C@]2(OCCc3cc(Cl)ccc32)O1	·	i	2	-2	·	·
COC(=O)[C@H](Cc1c[nH]c2ccccc12)NC(=O)Cc1c[nH]c2ccccc12	3	i	-5	66*	-2	-12
CN(C)CCCN1C(=O)C2CCc3[nH]c4ccccc4c3C2C1=O (stereo not given)	-4	i	0	-1	1	·
CCOC(=O)N1CCN(S(=O)(=O)c2ccc(C(=O)N(CCCN(C)C)c3nc4ccc(CC)cc4s3)cc2)CC1	4	i	-16	62*	-3	-3
CCOC(=O)C1CCCN(Cc2ccc(OCc3ccccc3)c(OC)c2)C1 (stereo not given)	6	i	3	57*	-1	-13
CCCCCc1c(-c2ccc(OC)cc2)ncn1CCc1ccccc1OC	·	i	6	68*	·	17
COc1ccccc1Cn1c(/C=C/c2ccccc2)nc2ccccc21	1	i	44	2	-4	·
Cc1ccc2oc(C(=O)N(C)Cc3ccc(C)o3)c(C)c2c1	12	i	10	81*	-2	24
Clc1ccc2nc(N3CCNCC3)nc(-c3ccccc3)c2c1	3	i	-16	86*	3	59
Fc1ccc(C2=NOC(c3nnc(-c4ccccc4)o3)C2)cc1 (stereo not given)	5	i	1	6	0	·
CNCc1ccccc1Sc1ccc(O)c(O)c1	-9	i	8	82*	-2	29
COc1ccccc1CN1C[C@@H]2C[C@@H](c3ccccc3OC)N3CCC[C@@]23C1=O	5	i	12	-1	-1	·
Cc1nn(C(C)C)c(C)c1CN1CCC(C(=O)Nc2cccc(-c3cccc(F)c3)c2)CC1	6	i	-8	25	0	·
COc1ncnc2c1ncn2CCCN1CCN(C(=O)C2CC2)CC1	3	i	-14	-2	-1	·
COc1cc(CNC(C)c2ccccc2)cc(Br)c1OCc1ccccc1 (stereo not given)	-2	i	16	88*	3	-1
CCC(=O)c1ccccc1OCCCN1CCC(Cc2ccccc2)CC1	13	i	15	65*	1	-8
Cc1cc(Nc2cccc(Cl)c2)nc(-c2ccccc2O)n1	14	i	23	56*	1	-4
Cc1nc2ccccc2n1CC(O)Cn1c2ccccc2c2ccccc21 (stereo not given)	-6	+	9	58*	0	-10
COc1ccc2nc(SCC(N)=O)cc(C)c2c1	0	i	-9	-7	-1	·
O=C1CCC(C(=O)Nc2cccc(S(=O)(=O)Nc3ccccc3F)c2)=NN1	3	i	18	-9	-3	·
CC(=O)Nc1ccc(SC[C@H](CC(C)C)N2CCN(CCc3ccccc3)CCC2=O)cc1	5	i	21	66*	-1	-3
SMILES	MC4R antag cAMP	Myeloid diff MLP	EBI2 antag	Exocytosis inh	MC4R barr agon	Granule exo CP1
CC(C)[C@H](NC(=O)[C@@H]1Cc2ccccc2CN1C(=O)OC(C)(C)C)C(=O)NCC1CCCO1 (stereo not given in full)	15	i	-2	-7	1	·
CC(C)[C@H](NC(=O)c1cccc(S(=O)(=O)N2CCOCC2)c1)C(=O)OCC(=O)Nc1cccc(Br)c1	-6	i	4	-6	-2	·
N#CCOC(=O)[C@H](Cc1c[nH]c2ccccc12)NS(=O)(=O)c1ccc(Cl)cc1	34*	i	5	57*	1	52
Cc1cccc(NC(=O)c2cc3c(=O)n4ccccc4nc3n(CC(C)C)c2=N)c1	7	i	8	24	-1	·
C/C(=N\NC(=O)c1cccc(N/N=C(\C)c2cc(O)ccc2O)c1)c1cc(O)ccc1O	4	i	0	-2	-1	·
O=C(CNC(=O)c1ccc(S(=O)(=O)N2CCCC2)cc1)N/N=C/c1c(Cl)cccc1Cl	5	i	11	-5	0	·
Cc1ccc(C(=O)N2CCCC(CCC(=O)NCc3ccc(F)c(F)c3)C2)cn1 (stereo not given)	1	?	-3	-6	1	·
CCOc1ccccc1NC(=O)c1cc(S(=O)(=O)NCc2ccco2)ccc1F	10	?	-9	104*	4	-13
Cc1ccc(S(=O)(=O)n2ccc3c(OCCOCCNCc4ccc(F)cc4)cccc32)cc1	9	i	9	75*	4	69*
Cc1cc(C)cc(NC(=O)NCC2CCN(Cc3cc(C)ccc3C)CC2)c1	4	i	0	46	2	·
COc1ccc(C(=O)NCCN(C)C)c2nc3ccccc3cc12	-26	·	10	73*	-1	-13
NC(=O)SCC(=O)Nc1ccc(Cl)cc1	1	i	34	78*	7	-6
CCOc1ccc2nc(N(CCCN(C)C)C(=O)c3ccc(S(=O)(=O)N4CCc5ccccc5C4)cc3)sc2c1	4	i	5	68*	4	84*
C[C@H](NC(=O)c1nc[nH]c1C(=O)NCCCCCN)C(=O)OCc1ccccc1	3	i	4	-2	-1	·
NS(=O)(=O)c1ccc(CNC(=O)CSc2nc3ccc(Cl)cc3[nH]2)cc1	9	i	4	-4	0	·
Cc1nc(SCC(=O)N2CC(=O)Nc3ccccc32)nc(C)c1C	4	i	-7	-3	0	·
N/C(=N\OC(=O)Nc1ccccc1)c1ncc(C(F)(F)F)cc1Cl	-2	i	-2	-4	-2	·
